pKi: −log10 of the molar value. Calls of active or inactive are those of the source. The rule behind the calls is not given here.
Legend:
[1] = system: Mus musculus; experiment: Antinociceptive activity in Kunming mouse assessed as increase in latency to withdrawal by measuring AUC at 10 mg/kg, sc measured up to 45 mins post dose by tail-flick test; format: functional, organism-based; parameters: dose 10 mg/kg, time < 0.75 hr
How it was run: (§1)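 Mouse tail-flick test. A single fixed dose was given, either 20 nmol/kg i.c.v. or 10 mg/kg s.c. Antinociception was followed as a time course, and the area under the effect-time curve (A.U.C) was calculated.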

[2] = system: Mus musculus; experiment: Antinociceptive activity in Kunming mouse assessed as increase in latency to withdrawal by measuring AUC at 20 nmol/kg, i.c.v measured up to 45 mins post dose by tail-flick test; format: functional, organism-based; parameters: dose 20 nmol/kg, time < 0.75 hr; how it was run: as §1
[3] = molecular target: Delta-type opioid receptor (Rattus norvegicus, UniProt P33533); experiment: Displacement of [3H]-DPDPE from delta opioid receptor in Wistar rat brain membranes preincubated for 3 hrs measured after 1 hr by scintillation counting method; format: cell membranes, Membrane
How it was run: (§2)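 Opioid receptor binding done on rat brain membranes. Affinity values are given as mean ± SEM of 8-12 measurements.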

[4] = species on record: Rattus norvegicus; experiment: Selectivity ratio of Ki from delta opioid receptor in Wistar rat brain membranes to Ki from mu opioid receptor in Wistar rat brain membranes; format: cell membranes
[5] = molecular target: Mu-type opioid receptor (Rattus norvegicus, UniProt P33535); experiment: Displacement of [3H]-DAMGO from mu opioid receptor in Wistar rat brain membranes preincubated for 1 hr measured after 1hr by scintillation counting method; format: cell membranes, Membrane; how it was run: as §2
[6] = Half life in Kunming mouse 15% brain homogenate at 500 uM by RP-HPLC analysis; format: ADME, tissue-based
How it was run: (§3)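 Peptide stability was measured by incubation in 15% mouse brain homogenate or in mouse plasma, and the half-life was determined for each matrix.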

[7] = Half life in Kunming mouse plasma at 500 uM by RP-HPLC analysis; format: ADME, cell-free; how it was run: as §3
[8] = system: Mus musculus; experiment: Antinociceptive activity in Kunming mouse assessed as increase in latency to withdrawal at 10 mg/kg, sc measured up to 5 to 45 mins post dose in presence of opioid antagonist naloxone by tail-flick test; format: functional, organism-based

Delta-type opioid receptor, sequence (P33533 whole entry): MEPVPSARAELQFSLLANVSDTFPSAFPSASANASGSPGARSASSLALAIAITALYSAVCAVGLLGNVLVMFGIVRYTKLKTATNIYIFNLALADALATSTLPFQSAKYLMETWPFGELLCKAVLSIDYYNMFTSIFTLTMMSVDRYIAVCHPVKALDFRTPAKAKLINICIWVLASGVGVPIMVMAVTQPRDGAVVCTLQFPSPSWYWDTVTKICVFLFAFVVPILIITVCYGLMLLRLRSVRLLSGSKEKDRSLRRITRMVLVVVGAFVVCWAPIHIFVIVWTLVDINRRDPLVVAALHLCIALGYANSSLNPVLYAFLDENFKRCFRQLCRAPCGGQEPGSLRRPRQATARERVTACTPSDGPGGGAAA
Mu-type opioid receptor, sequence (P33535 whole entry): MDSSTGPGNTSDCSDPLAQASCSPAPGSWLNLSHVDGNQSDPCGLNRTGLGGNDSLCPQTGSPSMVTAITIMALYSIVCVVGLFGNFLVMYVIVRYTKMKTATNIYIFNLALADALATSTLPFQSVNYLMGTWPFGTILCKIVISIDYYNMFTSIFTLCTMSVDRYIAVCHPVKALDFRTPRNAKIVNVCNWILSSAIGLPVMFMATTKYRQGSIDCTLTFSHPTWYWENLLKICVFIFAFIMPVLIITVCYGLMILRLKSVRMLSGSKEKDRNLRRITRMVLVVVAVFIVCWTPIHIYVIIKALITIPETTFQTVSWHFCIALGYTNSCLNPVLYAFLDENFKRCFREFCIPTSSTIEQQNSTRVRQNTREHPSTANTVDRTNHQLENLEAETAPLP

Row | SMILES | AUC [1] | AUC [2] | pKi [3] | Ratio Ki [4] | pKi [5] | half-life at 500 µM [6] [h] | half-life at 500 µM [7] [h] | Activity [8]
1 | NC(=O)[C@H](Cc1ccccc1)NC(=O)[C@H](Cc1c[nH]c2ccccc12)NC(=O)[C@@H]1CCCN1C(=O)[C@@H](N)Cc1ccc(O)cc1 | 693 | 271 | – | – | – | – | – | –
2 | C[C@@H](NC(=O)[C@@H](N)Cc1ccc(O)cc1)C(=O)NCC(=O)N[C@@H](Cc1c[nH]c2ccccc12)C(=O)N[C@@H](Cc1ccccc1)C(N)=O | 304 | 336 | 5.39 | 305 | 7.88 | 3.66 | 2.51 | –
3 | C[C@@H](NC(=O)[C@@H](N)Cc1ccc(O)cc1)C(=O)NCC(=O)N[C@@H](Cc1c[nH]c2ccccc12)C(=O)N[C@@H](Cc1ccc(Cl)cc1)C(N)=O | 570 | 246 | 5.39 | 528 | 8.11 | 4.2 | 2.84 | –
4 | C[C@@H](NC(=O)[C@H](Cc1ccc(O)cc1)NC(=N)N)C(=O)NCC(=O)N[C@@H](Cc1c[nH]c2ccccc12)C(=O)N[C@@H](Cc1ccc(Cl)cc1)C(N)=O | 1400 | 650 | 5.69 | 635 | 8.49 | 7.25 | 4.73 | inactive
5 | C[C@@H](NC(=O)[C@H](Cc1ccc(O)cc1)NC(=N)N)C(=O)NCC(=O)N[C@@H](Cc1c[nH]c2ccccc12)C(=O)N[C@@H](Cc1ccccc1)C(N)=O | 631 | 1160 | 5.41 | 2140 | 8.74 | 7.4 | 4.08 | –

— ChEMBL document CHEMBL4184138 (Bioorg Med Chem Lett, 2017)
